Measurements as given in ChEMBL document CHEMBL2163193, “Meroterpenoid and diphenyl ether derivatives from Penicillium sp. MA-37, a fungus isolated from marine mangrove rhizospheric soil” (J Nat Prod, 2012).
Values after ≈ are worked out from the molar mass of the structure shown.

Columns and labels:
[1] = Toxicity against brine shrimp; assay type: organism-based; details: artemia, in vivo; read-out: LD50 (the source's name)
In short: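 Brine shrimp lethality follows a literature procedure, with DMSO as the negative control and colchicine as the positive control. Lethality is expressed as LD50 in μM.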

[2] = test system: Escherichia coli; experiment: Antimicrobial activity against Escherichia coli by broth microdilution method; assay type: functional
In short: (§1)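 Broth microdilution run per a cited literature method, with chloromycetin as the positive control. The read-out is the MIC in μg/mL.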

[3] = test system: Micrococcus luteus; experiment: Antimicrobial activity against Micrococcus luteus by broth microdilution method; assay type: functional; in short: as §1

Row | Compound | LC50 [1] | MIC [2] | MIC [3]
1 | C=C(C)/C=C/c1ccc2c(c1OC)C(=O)OCc1cc(C)cc(O)c1O2 | 136 µM | – | –
2 | CC(=O)OCc1cc(C)cc(O)c1Oc1ccc(CC=C(C)C)c(O)c1C(=O)O | – | 16 µg/mL (≈ 40 µM) | 64 µg/mL (≈ 160 µM)
3 | COc1c(C(CC(C)C)OC)ccc(Oc2c(O)cc(C)cc2CO)c1C(=O)O (stereo unspecified) | – | 32 µg/mL (≈ 79.1 µM) | 256 µg/mL (≈ 633 µM)
4 | COc1c(/C=C/C(C)(C)OC)ccc2c1C(=O)OCc1cc(C)cc(O)c1O2 | 72.6 µM | – | –
5 | COC(=O)[C@]12C(=O)[C@H](C)O[C@@H]3OC(=O)[C@](C)(C[C@H]4[C@]5(CO5)C5=CC(=O)OC(C)(C)C5=CC[C@@]41C)[C@@H]32 [BERKELEYACETAL B] | 160 µM | – | –
6 | O=C(N[C@H](CO)[C@H](O)c1ccc([N+](=O)[O-])cc1)C(Cl)Cl [CHLORAMPHENICOL] | – | 4 µg/mL (≈ 12.4 µM) | 4 µg/mL (≈ 12.4 µM)
7 | COc1cc2c(c(OC)c1OC)-c1ccc(OC)c(=O)cc1[C@@H](NC(C)=O)CC2 [COLCHICINE] | 71.1 µM | – | –
8 | COc1c([C@@H](O)CC(C)C)ccc2c1C(=O)OCc1cc(C)cc(O)c1O2 [PENICILLIDE] | 158 µM | – | –
